MrgX1 antag – human MrgX1 receptor antagonism, primary screen | Q96LB2 | 310,000 compounds, 1.3% hits | MRGX1-HEK293 calcium flux, Fluo-4, BAM8-22 antagonism; hits give low values | AID 588676 | B-score at 10 µM;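 active = calcium-response B-score plate-corrected more than 3 library SD below zero, starting fluorescence within 5 deviations, no agonist response on first addition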;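 note: peak minus trough fluorescence over baseline after final BAM8-22 challenge near maximal dose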
Target sequence (Q96LB2 whole entry, looked up): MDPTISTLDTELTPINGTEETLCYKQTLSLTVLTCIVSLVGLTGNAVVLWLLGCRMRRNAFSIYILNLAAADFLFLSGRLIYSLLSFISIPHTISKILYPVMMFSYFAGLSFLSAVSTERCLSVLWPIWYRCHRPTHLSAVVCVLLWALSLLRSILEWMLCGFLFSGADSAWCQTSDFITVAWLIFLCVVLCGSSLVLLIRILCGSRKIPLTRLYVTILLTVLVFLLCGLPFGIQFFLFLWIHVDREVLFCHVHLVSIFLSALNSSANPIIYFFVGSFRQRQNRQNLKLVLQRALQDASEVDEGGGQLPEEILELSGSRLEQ
MrgX1 agonist – human MrgX1 receptor agonism, primary screen. Q96LB2. MrgX1-HEK293 cells, Fluo-4 calcium fluorescence, agonist mode; hits give high values. 310,000 compounds, 0.44% hits. AID 588627. B-score at 10 µM;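 active = calcium response B-score plate-corrected fluorescence ratio at least 3 library SD, with starting fluorescence B-score inside 5 SD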
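System: HEK293 cells stably expressing human MrgX1 receptor; Dosing: test compound in the initial addition of three; Schedule: overnight plating, then 30 min 37 °C plus 30 min room-temperature dye loading; Detection: kinetic calcium dye fluorescence, Fluo-4 NW; Controls: per-plate positive and negative controls for Z′ factor.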
RGS4 inh – inhibitors of human RGS4; HEK293 M3R/RGS4 inducible, Fluo-4 calcium flux; hits give high values; triggered by carbachol at its EC20; B-score at 10 µM; 310,000 compounds, 0.45% hits;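 active = B-score, a plate-corrected calcium signal, over three deviations above library mean, with baseline fluorescence within five deviations of library mean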;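 note: RGS4 expression induced by doxycycline in cells with stable M3 receptor; B-score is computed from the integrated fluorescence ratio over baseline after carbachol; higher B-score means a larger calcium signal and so more RGS4 inhibition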
Target sequence (P49798 whole entry, looked up): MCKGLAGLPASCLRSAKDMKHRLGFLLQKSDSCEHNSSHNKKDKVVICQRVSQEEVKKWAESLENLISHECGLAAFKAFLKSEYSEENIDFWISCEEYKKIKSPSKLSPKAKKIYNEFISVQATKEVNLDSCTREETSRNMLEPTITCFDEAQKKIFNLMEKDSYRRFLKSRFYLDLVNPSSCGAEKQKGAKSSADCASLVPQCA
RGS4 act – potentiators or activators of RGS4; HEK293 M3R/inducible RGS4, carbachol calcium flux Fluo4; hits give low values; B-score at 10 µM; 310,000 compounds, 0.92% hits; AID 463111;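 active = B-score of the integrated calcium signal more than 4 SD below the library mean, with starting fluorescence not abnormally high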;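 note: negative B-score means reduced calcium response which marks RGS4 activation or potentiation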
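Reagent: ECmax carbachol challenge; Test system: M3R-expressing HEK293 line, RGS4 induced by doxycycline; Schedule: overnight RGS4 induction, 30 min dye load 37 °C, 20 min compound RT; Detection: calcium dye Fluo4 fluorescence; Read-out: Agonist-evoked peak-minus-minimum fluorescence over baseline, integrated ratio, B score.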
MrgX1 PAM – human MrgX1 positive allosteric modulation, primary screen; Q96LB2; MrgX1-HEK293, Fluo-4 calcium flux, FDSS; hits give high values; B-score at 10 µM; 310,000 compounds, 0.63% hits;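 active = plate-corrected calcium response at least 3 library SD above typical, normal starting fluorescence, not activating the receptor alone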;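 note: compound read alongside a low EC10 to EC30 dose of BAM8-22 agonist; peak minus trough fluorescence over baseline measured at the second addition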
RGS4 act valid – RGS4 activation, validation assay | HEK293 M3R/RGS4 inducible, carbachol calcium flux Fluo4 | 1,100 compounds, 89% hits | shares compounds with RGS4 act | inhibition, % at 10 µM;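 active = inhibition above 3 SD of the buffer control wells, cut at about 41% in these data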;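 note: signal is the integrated peak-minus-minimum Fluo4 fluorescence over baseline ratio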
M3R Ca counter – counter-screen for RGS4 activators: effect in non-induced cells; shares compounds with RGS4 act; HEK293 M3R non-induced RGS4, Fluo4 calcium flux; after carbachol challenge at its EC90; inhibition, % at 10 µM; 1,100 compounds, 82% hits; AID 602283;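 active = inhibition exceeding 3 SD of buffer-only control wells, cut at about 26% in these data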;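 note: percent drop in integrated peak-minus-baseline over baseline Fluo4 ratio after carbachol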
RGS4 inh valid – validation of RGS4 inhibitors. shares compounds with RGS4 inh. HEK293 M3R/RGS4, carbachol calcium Fluo-4 fluorescence; carbachol added at its EC20; 0 = buffer wells, 100 = carbachol control. calcium response, % at 10 µM. 1,700 compounds, 65% hits. AID 492999;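 active = duplicate-averaged calcium response above the buffer-only control mean plus 5 SD of those controls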;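 note: integrated fluorescence ratio F max minus min over baseline F0; higher response in RGS4-induced cells means RGS4 inhibition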
RGS4 uninduced – checks RGS4 inhibitor effects in non-induced HEK293 M3R cells. shares compounds with RGS4 inh. carbachol calcium Fluo-4; submaximal (EC20) carbachol stimulus; buffer wells 0%, carbachol control wells 100%. activity (percent), % at 10 µM. 1,900 compounds, 20% hits. AID 493000; call rule not given here;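 note: RGS4 induction absent so cells express M3R without RGS4; higher means more calcium signal and flags a non-specific hit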
RGS4 inh ctr2 – second counter-screen for RGS4 inhibitors: non-induced cells without carbachol | shares compounds with RGS4 inh | HEK293 M3R/RGS4 non-induced, Fluo-4 calcium, no carbachol; normalised: buffer wells 0%, carbachol wells 100% | calcium response (agonist-mode artifact), % at 10 µM | 1,900 compounds, 22% hits;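 active = duplicate-averaged calcium rise in uninduced cells above buffer wells' mean plus 5 SD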
MrgX1 ag reconf – confirmation of human MrgX1 receptor agonists; shares compounds with MrgX1 agonist; MrgX1-HEK293, Fluo-4 calcium fluorescence, FDSS; activation, % at 10 µM; 600 compounds, 78% hits; AID 602412;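 active = calcium signal rise, corrected for plate position, at least 3 library SD high, with starting brightness within 5 such deviations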
HEK293 Ca flux – MrgX1 antagonist counter-screen hit in parental HEK293 cells; 4,000 compounds, 2% hits; shares compounds with MrgX1 antag; fluorescence ratio F(max-min)/F0 at 10 µM; Fluo-4 calcium fluorescence, FDSS;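 active = duplicate-averaged calcium fluorescence ratio at least three times the standard deviation of buffer wells, a nonspecific response in parental cells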
HEK293 Ca counter – activity in parental HEK293 cells without MrgX1. shares compounds with MrgX1 antag. parental HEK293 calcium flux, Fluo-4 fluorescence ratio; hits give high values. fluorescence ratio F(max-min)/F0 at 10 µM. 4,000 compounds, 0.4% hits;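 active = calcium fluorescence ratio, averaged over duplicates, at least 3 SD of the buffer-well ratio, meaning a nonspecific response in receptor-free cells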;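 note: untransfected parental HEK293 lacking MrgX1 used as counterscreen for MrgX1 allosteric activators; fluorescence change taken during the second addition on a kinetic imager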
HEK293 Ca cntr2 – counter-screen for MrgX1 activators: effect in parental HEK293 cells; AID 624115; fluorescence ratio F(max-min)/F0 at 10 µM; Fluo-4 calcium fluorescence (FDSS); hits give high values; 4,000 compounds, 8.7% hits; shares compounds with MrgX1 antag;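 active = calcium fluorescence ratio at least three times the spread of buffer wells, meaning a non-specific response in parental cells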
An asterisk follows results filed as active; i = inactive; / = not tested or not shown. Shown are actives, neighbours in structure and some others; about 3.5% of the full set was active somewhere.

SMILES | MrgX1 antag | MrgX1 agonist | RGS4 inh | RGS4 act | MrgX1 PAM | RGS4 inh valid | RGS4 uninduced | RGS4 inh ctr2 | others
CCC1C(C#N)=C(N)Oc2c1c(=O)oc1ccccc21 (configuration not stated) | i | i | i | i | i | / | / | /
CC(C)CCNC(=O)c1c(N)n(Cc2ccc3c(c2)OCO3)c2nc3ccccc3nc12 | i | i | i | i | i | / | / | /
C/C(=C\c1ccc(N(C)C)cc1)[N+](=O)[O-] | i | i | 7.6* | i | i | 24%* | 62%* | 14%*
CCOC(=O)C1=C(N)OC2=C(C(=O)CCC2)C12C(=O)N(CC(N)=O)c1ccccc12 (configuration not stated) | i | i | i | i | i | / | / | /
CCN(CC)CCCOC(=O)C(OC)(c1ccccc1)c1ccccc1 | i | i | i | -11* | i | / | / | / | RGS4 act valid=91*;M3R Ca counter=86*
N#CC1=C(N)Oc2c(c(=O)sc3ccccc23)C1c1ccncc1 (configuration not stated) | i | i | i | i | i | / | / | /
CN(C)CC#CCC(O)(c1ccccc1)C1CCCC1 (configuration not stated) | i | i | i | i | i | / | / | /
CC(C)N1C(=O)/C(=C/C=C/c2ccco2)C(=O)N(Cc2ccco2)C1=O | i | i | i | i | i | / | / | /
Cc1ccc(-c2nc3ccccc3c(=O)n2-c2cc(C)ccn2)cc1 | i | i | i | i | i | / | / | /
CC(Cc1ccc(O)cc1)NCC(O)c1cc(O)cc(O)c1 (configuration not stated) | i | i | 5.7* | i | i | 30%* | i | 73%*
Brc1ccc2c(c1)C(OC1CN3CCC1CC3)c1ccccc1CS2 (configuration not stated) | i | i | i | -14* | i | / | / | / | RGS4 act valid=94*;M3R Ca counter=90*
CCCCn1c(=O)c(C(=O)Nc2ncccc2C)c(O)c2ccccc21 | i | 35* | i | -9.5* | i | / | / | / | RGS4 act valid=66*;M3R Ca counter=41*;MrgX1 ag reconf=i;HEK293 Ca flux=i;HEK293 Ca counter=i;HEK293 Ca cntr2=i
CC1(C(O)(C#CCN2CCCCC2)c2ccccc2)CCCC1 (configuration not stated) | i | i | i | -7.6* | i | / | / | / | RGS4 act valid=93*;M3R Ca counter=89*
CN1CC=C(/C=C/c2ccc(-c3ccccc3)cc2)CC1 | i | i | i | -8.7* | i | / | / | / | RGS4 act valid=66*;M3R Ca counter=31*
O=C(c1ccc2c(c1)OCO2)C1CCCN(CC2CCCCC2)C1 (configuration not stated) | i | i | i | i | i | / | / | /
COc1ccc(OC)c(NP(=O)(Oc2ccccc2)Oc2ccccc2)c1 | i | i | i | i | i | / | / | /
C=CCc1ccc(OC)cc1 | i | i | / | / | i | / | / | /
CCOP(=S)(NN(Cc1ccccc1)C(=O)c1ccccc1)OCC | i | i | i | -14* | i | / | / | / | RGS4 act valid=0;M3R Ca counter=0
CN1C(=O)N(C)C(=O)C(CCc2ccncc2)(CCc2ccncc2)C1=O | i | i | i | i | i | / | / | /
COC(=O)c1ccc(COc2cc(C)cc3oc(=O)c4c(c23)CCCC4)o1 | i | i | i | -11* | i | / | / | / | RGS4 act valid=79*;M3R Ca counter=46*
O=C(c1ccc2c(c1)OCO2)C1CCCN(Cc2c(F)cccc2Cl)C1 (configuration not stated) | i | i | i | -8.6* | i | / | / | / | RGS4 act valid=92*;M3R Ca counter=81*
Cc1cc(C)n(-c2ccc(NN=C(C#N)C#N)cc2)n1 | i | 88* | i | i | i | / | / | / | MrgX1 ag reconf=215%*;HEK293 Ca flux=i;HEK293 Ca counter=i;HEK293 Ca cntr2=56*
Cc1c(C=C2C(=O)N(C)C(=S)N(C)C2=O)c2ccccc2n1CC(=O)NCC1CCCO1 (configuration not stated) | i | i | 5.1* | i | i | 54%* | i | 24%*
O=P1(Oc2ccccc2)OCCCS1 (configuration not stated) | i | i | i | i | i | / | / | /
CC[n+]1c(/C=C/C=C/c2ccc(N(C)C)cc2)sc2ccccc21 | i | i | i | i | i | / | / | /
O=C(c1cccs1)C1CN2CCC1CC2 (configuration not stated) | i | i | i | -9.3* | i | / | / | / | RGS4 act valid=60*;M3R Ca counter=0
O=C(CN1C(=O)COc2ccccc21)N1CCC2(CC1)OCCO2 | i | i | i | i | i | / | / | /
CCC(=O)N1c2ccc(S(=O)(=O)CCC(=O)N3CCC4(CC3)OCCO4)cc2CC1C (configuration not stated) | i | i | i | i | i | / | / | /
CN(C)c1ccc(/C=C/[N+](=O)[O-])cc1 | i | i | 19* | i | i | 54%* | i | 76%*
